The source of these data is ChEMBL document CHEMBL1153058, “Cycloaspeptides F and G, Cyclic Pentapeptides from a Cordyceps-colonizing isolate of Isaria farinosa” (2009).

Where a SMILES comes first, the peptide text is derived from it. [ ]: non-standard residue; d: D form. The star is where a group is joined. βGlc = OC[C@H]1O[C@@H](*)[C@H](O)[C@@H](O)[C@@H]1O; NMeY = CN[C@@H](Cc1ccc(O)cc1)C(=O)O; NMeF = CN[C@@H](Cc1ccccc1)C(=O)O; 2Abz = Nc1ccccc1C(=O)O

The test system of one assay is HeLa. Briefly: Cytotoxicity against human HeLa cells after 48 hrs by MTT assay. Type of assay: functional. The method, boiled down: (§1)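 MTT assay: 10^4 cells per well, attached overnight. Cells exposed for 4 h at 37 °C, 5% CO2, to compound serially diluted in medium from a 10 mg/mL DMSO stock, vehicle 0.2% DMSO. Medium then replaced with fresh DMEM and growth continued 48 h. MTT 0.5 mg/mL added for 3 h in the dark, formazan dissolved in DMSO, absorbance read at 540 nm. GI50 derived.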
(In general: Formazan colour is commonly taken as a measure of viable cells.)

The test system of another assay is MCF7. Nature of the assay: Cytotoxicity against human MCF7 cells after 48 hrs by MTT assay. Type of assay: functional. The conditions noted are these: MCF7, 48 h. The essentials:
as §1

As to `CS[C@]1(CO)C(=O)N(C)[C@](Cc2ccccc2)(SC)C(=O)N1C` [BISDETHIODI(METHYLTHIO)HYALODENDRIN], the GI50 – broadly, the concentration that inhibits growth by half – was more than 113 µM with HeLa and 113 µM in the assay on MCF7.
`CC(C)C[C@@H]1NC(=O)[C@H](Cc2ccccc2)N(C)C(=O)[C@H](C)NC(=O)c2ccccc2NC(=O)[C@H](Cc2ccc(O)cc2)N(C)C1=O` [CYCLOASPEPTIDE A] (cyclo([2Abz]A[NMeF]L[NMeY])): the GI50 in the assay with HeLa was 31.2 µM; with MCF7 it was 23.4 µM.
As to `CC(C)C[C@@H]1NC(=O)[C@H](Cc2ccccc2)N(C)C(=O)[C@H](C)NC(=O)c2ccccc2NC(=O)[C@H](Cc2ccc(O[C@@H]3O[C@H](CO)[C@@H](O)[C@H](O)[C@H]3O)cc2)N(C)C1=O` [Cycloaspeptide F] (cyclo([2Abz]A[NMeF]L[NMeY](βGlc))), the GI50 is 49.8 µM with HeLa and 18.7 µM in the assay with MCF7.
`CC(C)C[C@@H]1NC(=O)[C@H](Cc2ccc(O)cc2)N(C)C(=O)[C@H](C)NC(=O)c2ccccc2NC(=O)[C@H](Cc2ccc(O)cc2)N(C)C1=O` [Cycloaspeptide G] (cyclo([2Abz]A[NMeY]L[NMeY])): the results for the GI50 in the assay on HeLa and with MCF7 were 30.4 µM and 15.2 µM, respectively.
For `O=c1[nH]cc(F)c(=O)[nH]1` [FLUOROURACIL], the GI50 is 10 µM in the assay on HeLa and 15 µM with MCF7.
Consider `CC(C)C[C@@H]1NC(=O)[C@H](Cc2ccccc2)NC(=O)[C@H](C)NC(=O)c2ccccc2NC(=O)[C@H](Cc2ccc(O)cc2)N(C)C1=O` [cycloaspeptide C] (cyclo([2Abz]AFL[NMeY])), for which the GI50 is more than 63.4 µM in the assay on HeLa and 31.9 µM with MCF7.
